This passage reports MIC and half-life results from ChEMBL document CHEMBL1153576, “Novel ureas and thioureas of 15-membered azalides with antibacterial activity against key respiratory pathogens” (Eur J Med Chem, 2009).

Converted amounts (≈) assume the structure as drawn.

In one data set the test system is Haemophilus influenzae. Put plainly: Antibacterial activity against Haemophilus influenzae ATCC 49247 after 16 to 22 hrs by broth dilution method. The data set is classed as functional. The gist of the method: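 Microdilution trays following the CLSI standard, with two-fold serial dilutions in supplemented broth suited to H. influenzae. DMF stocks at 5 mg/ml. Inoculum prepared from a turbidity-adjusted direct colony suspension to about 5 × 10⁴ CFU/well final. Incubated at 35 °C for 16–22 h. MIC is the lowest concentration giving complete (99%) growth inhibition.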
On the technique in general: Dilution methods test growth across graded concentrations, often in twofold steps.

The test system of data set [1] is Streptococcus pneumoniae. Nature of the data set: Antibacterial activity against constitutive macrolide-lincosamide-streptogramin-resistant Streptococcus pneumoniae after 16 to 22 hrs by broth microdilution method. The data set is classed as functional. The gist of the method: (§1)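 Two-fold serial dilutions in microdilution trays, following the CLSI dilution standard for aerobic bacteria. Medium was Mueller–Hinton broth with 5% horse serum for streptococci. Stocks were made at 5 mg/ml in DMF. Inoculum came from a direct colony suspension adjusted by turbidity to about 5 × 10⁴ CFU/well final. Incubation was at 35 °C for 16–22 h. MIC is the lowest concentration completely inhibiting growth (99% inhibition).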

The next data set deals with Moraxella catarrhalis. Nature of the data set: Antibacterial activity against Moraxella catarrhalis ATCC 23246 after 16 to 22 hrs by broth dilution method. Type of data set: functional. Put shortly: (§2)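 Broth microdilution per the CLSI approved standard (sixth edition), using two-fold serial dilutions of compound in Mueller–Hinton broth. Stocks at 5 mg/ml in DMF. Inoculum came from a direct colony suspension adjusted by turbidity to about 5 × 10⁴ CFU/well final. Trays were incubated at 35 °C for 16–22 h. MIC is the lowest concentration completely inhibiting growth (99% inhibition).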

A further data set relates to Enterococcus faecalis. Nature of the data set: Antibacterial activity against Enterococcus faecalis ATCC 29212 after 16 to 22 hrs by broth dilution method. The data set is classed as functional. The gist of the method: as §2
The test system of data set [2] is Streptococcus pneumoniae. Put plainly: Antibacterial activity against erythromycin-susceptible Streptococcus pneumoniae after 16 to 22 hrs by broth microdilution method. The data set is classed as functional. Put shortly:
(§3)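 Streptococci tested by CLSI broth microdilution in Mueller–Hinton broth with 5% horse serum, using two-fold serial dilutions. Compounds were dissolved in DMF at 5 mg/ml (stock). Inoculum was a turbidity-adjusted direct colony suspension giving about 5 × 10⁴ CFU/well. Trays were held at 35 °C for 16–22 h. MIC is the lowest concentration completely inhibiting growth (99%).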

Another data set has as its system Escherichia coli. Put plainly: Antibacterial activity against Escherichia coli ATCC 25922 after 16 to 22 hrs by broth dilution method. Type of data set: functional. Put shortly:
as §2

Data set [3] has as its system Streptococcus pyogenes. Nature of the data set: Antibacterial activity against inducible macrolide-lincosamide-streptogramin-resistant Streptococcus pyogenes 16 to 22 hrs by broth microdilution method. The data set is classed as functional. Put shortly:
as §1

In data set [4] the test system is Streptococcus pyogenes. Put plainly: Antibacterial activity against erythromycin-susceptible Streptococcus pyogenes after 16 to 22 hrs by broth microdilution method. Type of data set: functional. The gist of the method: as §3
A further data set has as its system Staphylococcus aureus. Put plainly: Antibacterial activity against Staphylococcus aureus ATCC 29213 after 16 to 22 hrs by broth microdilution method. Type of data set: functional. Put shortly: as §2
Data set [5] relates to Streptococcus pyogenes. Put plainly: Antibacterial activity against efflux-mediated macrolide-resistance Streptococcus pyogenes after 16 to 22 hrs by broth microdilution method. The data set is classed as functional. The gist of the method: as §1
Data set [6] deals with Streptococcus pneumoniae. Put plainly: Antibacterial activity against efflux-mediated macrolide-resistant Streptococcus pneumoniae after 16 to 22 hrs by broth microdilution method. The data set is classed as functional. The gist of the method:
as §1

Data set [7] can be described thus: Chemical stability in 0.01 M artificial gastric juice assessed as half life at 37 degC. The data set is classed as physicochemical. Put shortly: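 Acid degradation followed as pseudo-first-order kinetics. Rate constants came from an exponential fit of reactant concentration versus time, and t1/2 was calculated from k.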

Take `CC[C@H]1OC(=O)[C@H](C)[C@@H](O[C@H]2C[C@@](C)(OC)[C@@H](O)[C@H](C)O2)[C@H](C)[C@@H](O[C@@H]2O[C@H](C)C[C@H](N(C)C)[C@H]2O)[C@](C)(O)C[C@@H](C)CN(CCCN(CCC#N)C(=O)Nc2cccc3ccccc23)[C@H](C)[C@@H](O)[C@]1(C)O`: the MIC with Haemophilus influenzae is 4 µg/mL (≈ 3.94 µM); against Streptococcus pneumoniae [1] it was 64 µg/mL (≈ 63.1 µM); with Moraxella catarrhalis, 0.5 µg/mL (≈ 0.493 µM); against Enterococcus faecalis it was 16 µg/mL (≈ 15.8 µM); against Streptococcus pneumoniae [2], not above 0.125 µg/mL; against Escherichia coli, 8 µg/mL (≈ 7.89 µM). Further, the MIC was 8 µg/mL (≈ 7.89 µM) against Streptococcus pyogenes [3]; not above 0.125 µg/mL against Streptococcus pyogenes [4]; 1 µg/mL (≈ 0.986 µM) against Staphylococcus aureus; 8 µg/mL (≈ 7.89 µM) with Streptococcus pyogenes [5]; 16 µg/mL (≈ 15.8 µM) against Streptococcus pneumoniae [6]. Moreover, in data set [7], the half-life (commonly the time needed for the level to fall by half in the phase considered) amounted to 1.8 h.
`CC[C@H]1OC(=O)[C@H](C)[C@@H](O[C@H]2C[C@@](C)(OC)[C@@H](O)[C@H](C)O2)[C@H](C)[C@@H](O[C@@H]2O[C@H](C)C[C@H](N(C)C)[C@H]2O)[C@](C)(O)C[C@@H](C)CN(CCCNC(=O)Nc2cccc3ccccc23)[C@H](C)[C@@H](O)[C@]1(C)O`: the MIC was 1 µg/mL (≈ 1.04 µM) against Haemophilus influenzae; more than 64 µg/mL against Streptococcus pneumoniae [1]; 0.5 µg/mL (≈ 0.52 µM) in the data set with Moraxella catarrhalis; 4 µg/mL (≈ 4.16 µM) in the data set on Enterococcus faecalis; not above 0.125 µg/mL against Streptococcus pneumoniae [2]; 8 µg/mL (≈ 8.32 µM) with Escherichia coli. In addition, the MIC against Streptococcus pyogenes [3] is 2 µg/mL (≈ 2.08 µM); in the data set with Streptococcus pyogenes [4] it was not above 0.125 µg/mL; in the data set with Staphylococcus aureus it was 0.5 µg/mL (≈ 0.52 µM); against Streptococcus pyogenes [5], 4 µg/mL (≈ 4.16 µM); in the data set with Streptococcus pneumoniae [6], 4 µg/mL (≈ 4.16 µM). In data set [7], the half-life came out at 1.98 h.
Take `CC[C@H]1OC(=O)[C@H](C)[C@@H](O[C@H]2C[C@@](C)(OC)[C@@H](O)[C@H](C)O2)[C@H](C)[C@@H](O[C@@H]2O[C@H](C)C[C@H](N(C)C)[C@H]2O)[C@](C)(O)C[C@@H](C)CN(CCCN(CCC#N)C(=O)Nc2ccccc2)[C@H](C)[C@@H](O)[C@]1(C)O`: the MIC in the data set with Haemophilus influenzae was 8 µg/mL (≈ 8.3 µM); in the data set with Streptococcus pneumoniae [1] it was more than 64 µg/mL; in the data set with Moraxella catarrhalis, 4 µg/mL (≈ 4.15 µM); in the data set with Enterococcus faecalis, 32 µg/mL (≈ 33.2 µM); against Streptococcus pneumoniae [2], not above 0.125 µg/mL; with Escherichia coli it was 32 µg/mL (≈ 33.2 µM). Also, the MIC was 16 µg/mL (≈ 16.6 µM) with Streptococcus pyogenes [3]; not above 0.125 µg/mL against Streptococcus pyogenes [4]; 1 µg/mL (≈ 1.04 µM) against Staphylococcus aureus; 32 µg/mL (≈ 33.2 µM) with Streptococcus pyogenes [5]; 32 µg/mL (≈ 33.2 µM) against Streptococcus pneumoniae [6].
